Measured values reported in ChEMBL document CHEMBL1135918, “Gold(III) complexes with bipyridyl ligands: solution chemistry, cytotoxicity, and DNA binding properties” (J Med Chem, 2002).
Blank lines part the entries; values can stand above or below the compound they belong to.

Legend:
Type in all cases: functional, cell-based
[1] = test system: CCRF-CEM; test: Inhibitory effect of Gold(III) complex, [Au(bipy-H)(OH)]-[PF6] on growth of cisplatin-resistant CCRF-CEM/R human tumor cell lines
Outline: (§1)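 Human T-lymphoblastoid leukemia CCRF-CEM/S cells, and CCRF-CEM/R cells selected by continuous exposure to rising cisplatin and kept in 10 µM cisplatin. Exponentially growing cells in RPMI1640 with 10% FCS and antibiotics at 37 °C, 5% CO2. Water-dissolved drugs applied for 72 h, growth read by Coulter counter cell counting. IC50 is 50% growth inhibition versus control.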

[2] = test system: SK-OV-3; test: Inhibitory effect of Gold(III) complex, [Au(bipy-H)(OH)]-[PF6] on growth of cisplatin-resistant SKOV3 human tumor cell lines
Outline: (§2)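 Human ovarian carcinoma cells (A2780/S; A2780/R derived from it by repeated 1 h weekly exposure to 50 µM; SKOV3) grown exponentially in RPMI1640 with 10% FCS and antibiotics at 37 °C, 5% CO2. Drugs dissolved in sterile bidistilled water, 72 h exposure, growth measured by sulforhodamine B assay. IC50 is the concentration inhibiting growth by 50% versus control.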

[3] = test system: A2780; test: Inhibitory effect of Gold(III) complex, [Au(bipy-H)(OH)]-[PF6] on growth of cisplatin-resistant A2780/R human tumor cell lines; outline: as §2
[4] = test system: CCRF-CEM; test: Inhibitory effect of Gold(III) complex, [Au(bipy-H)(OH)]-[PF6] on growth of cisplatin-sensitive CCRF-CEM/S human tumor cell lines; outline: as §1
[5] = test system: A2780; test: Inhibitory effect of Gold(III) complex, [Au(bipy-H)(OH)]-[PF6] on growth of cisplatin-sensitive A2780/S human tumor cell lines; outline: as §2
[6] = test system: CCRF-CEM; test: Inhibitory effect of Gold(III) complex, [Au(bipy)-(OH)2]-[PF6] on growth of cisplatin-sensitive CCRF-CEM/S human tumor cell lines; outline: as §1
[7] = test system: A2780; test: Inhibitory effect of Gold(III) complex, [Au(bipy)-(OH)2]-[PF6] on growth of cisplatin-resistant A2780/R human tumor cell lines; outline: as §2
[8] = test system: A2780; test: Inhibitory effect of Gold(III) complex, [Au(bipy)-(OH)2]-[PF6] on growth of cisplatin-sensitive A2780/S human tumor cell lines; outline: as §2
[9] = test system: CCRF-CEM; test: Inhibitory effect of Gold(III) complex, [Au(bipy)-(OH)2]-[PF6] on growth of cisplatin-resistant CCRF-CEM/R human tumor cell lines; outline: as §1
[10] = test system: SK-OV-3; test: Inhibitory effect of Gold(III) complex, [Au(bipy)-(OH)2]-[PF6] on growth of cisplatin-resistant SKOV3 human tumor cell lines; outline: as §2
[11] = test system: A2780; test: Inhibitory effect of Gold(III) complex, 2,2' bipy on growth of cisplatin-resistant A2780/R human tumor cell lines; outline: as §2
[12] = test system: CCRF-CEM; test: Inhibitory effect of Gold(III) complex, 2,2' bipy on growth of cisplatin-resistant CCRF-CEM/R human tumor cell lines; outline: as §1
[13] = test system: A2780; test: Inhibitory effect of Gold(III) complex, 2,2' bipy on growth of cisplatin-sensitive A2780/S human tumor cell lines; outline: as §2
[14] = test system: CCRF-CEM; test: Inhibitory effect of Gold(III) complex, 2,2' bipy on growth of cisplatin-sensitive CCRF-CEM/S human tumor cell lines; outline: as §1
[15] = test system: SK-OV-3; test: Inhibitory effect of Gold(III) complex, 2,2' bipy on growth of cisplatin-resistant SKOV3 human tumor cell lines; outline: as §2
[16] = test system: A2780; test: Inhibitory effect of Gold(III) complex, CDDP on growth of cisplatin-resistant A2780/R human tumor cell lines; outline: as §2
[17] = test system: CCRF-CEM; test: Inhibitory effect of Gold(III) complex, CDDP on growth of cisplatin-sensitive CCRF-CEM/S human tumor cell lines; outline: as §1
[18] = test system: SK-OV-3; test: Inhibitory effect of Gold(III) complex, CDDP on growth of cisplatin-resistant SKOV3 human tumor cell lines; outline: as §2
[19] = test system: A2780; test: Inhibitory effect of Gold(III) complex, CDDP on growth of cisplatin-sensitive A2780/S human tumor cell lines; outline: as §2
[20] = test system: CCRF-CEM; test: Inhibitory effect of Gold(III) complex, CDDP on growth of cisplatin-resistant CCRF-CEM/R human tumor cell lines; outline: as §1

IC50 [1]: 51.2 µM
IC50 [2]: 13.3 µM
IC50 [3]: 8.2 µM
IC50 [4]: 11.9 µM
IC50 [5]: 3.3 µM
Compound: 8,8-dimethyl-8,12b-dihydro-7b,12c-diazoniabenzo[a]aceanthrylen-12b-ol(gold(III)complex) with Phosphorous hexa fluoride

IC50 [6]: 52.9 µM
IC50 [7]: 24.1 µM
IC50 [8]: 8.8 µM
IC50 [9]: 58.6 µM
IC50 [10]: 34.4 µM
Compound: pyrido[1',2':3,4]imidazo[1,5-a]pyridinediium-6,6-diol(gold(III)complex) with Phosphorous hexa fluoride

IC50 [11]: 44.8 µM
IC50 [12]: 61.7 µM
IC50 [13]: > 20 µM
IC50 [14]: 51.9 µM
IC50 [15]: 41.3 µM
Compound: c1ccc(-c2ccccn2)nc1 [DIPYRIDYL]

IC50 [16]: 15.3 µM
IC50 [17]: 1 µM
IC50 [18]: 21.6 µM
IC50 [19]: 1.3 µM
IC50 [20]: 14.1 µM
Compound: CISPLATIN
